Source: ChEMBL document CHEMBL1153998, “Discovery and structure-activity study of a novel benzoxaborole anti-inflammatory agent (AN2728) for the potential topical treatment of psoriasis and atopic dermatitis” (Bioorg Med Chem Lett, 2009)
Active and inactive are the calls of the source. No cut-off for these calls is given here.

Experiments:
PBMC [1] = experiment: Antiinflammatory activity in human PBMC assessed as inhibition of IL1-beta release by FACSArray analysis; format: functional, cell-based
PBMC [2] = experiment: Antiinflammatory activity in human PBMC assessed as inhibition of IL4 release by FACS Array analysis; format: functional, cell-based
PBMC [3] = experiment: Antiinflammatory activity in human PBMC assessed as inhibition of LPS-induced TNFalpha release in after 24 hrs by FACS Array analysis; format: functional, cell-based
L929 = experiment: Cytotoxicity against mouse L929 cells up to 100 uM; format: cell-based
PBMC [4] = experiment: Antiinflammatory activity in human PBMC assessed as inhibition of phytohemagglutininin-induced IFN-gamma release after 24 hrs by FACSArray analysis; format: functional, cell-based
PBMC [5] = experiment: Antiinflammatory activity in human PBMC assessed as inhibition of phytohemagglutininin-induced IL5 release after 48 hrs by FACS Array analysis; format: functional, cell-based
Phosphodiesterase 4 [6] = biological target: T1, Phosphodiesterase 4 (Homo sapiens, UniProt P27815+Q08499+Q07343+Q08493); experiment: Inhibition of PDE4 in human U937 cells assessed as accumulation of [3H]adenosine by scintillation counting; format: cell-based; settings: u-937
PBMC [7] = experiment: Antiinflammatory activity in human PBMC assessed as inhibition of phytohemagglutininin-induced IL10 release after 48 hrs by FACS Array analysis; format: functional, cell-based
PBMC [8] = experiment: Antiinflammatory activity in human PBMC assessed as inhibition of phytohemagglutininin-induced IL2 release after 24 hrs by FACS Array analysis; format: functional, cell-based
[9] = biological target: cAMP and cAMP-inhibited cGMP 3',5'-cyclic phosphodiesterase 10A (Homo sapiens) (UniProt Q9Y233); experiment: Inhibition of human recombinant PDE10 expressed in baculovirus-infected insect Sf9 cells at 10 uM by modified two-step method
[10] = biological target: cGMP-specific 3',5'-cyclic phosphodiesterase (Homo sapiens) (UniProt O76074); experiment: Inhibition of human recombinant PDE5 expressed in baculovirus-infected insect Sf9 cells at 10 uM by modified two-step method
Phosphodiesterase 4 [11] = biological target: T1, Phosphodiesterase 4; experiment: Inhibition of human recombinant PDE4 catalytic domain expressed in baculovirus-infected insect Sf9 cells by modified two-step method
Mus musculus [12] = experiment: Antiinflammatory activity in mouse ear edema model assessed as inhibition of PMA-induced ear edema at 1 mg/ear administered 2 times 30 mins before and 15 mins after PMA challenge measured after 6 hrs of PMA application relative to control; format: functional
Phosphodiesterase 3 = Phosphodiesterase 3 (Homo sapiens, UniProt Q14432+Q13370); experiment: Inhibition of human recombinant PDE3 catalytic domain expressed in baculovirus-infected insect Sf9 cells by modified two-step method
Summary of the method: (§1)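 Human recombinant enzymes from a baculoviral expression system, tested in a modified two-step PDE assay as part of a PDE1–11 isozyme panel. IC50 values were calculated from the means of three experiments.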

[13] = biological target: cGMP-dependent 3',5'-cyclic phosphodiesterase (Homo sapiens) (UniProt O00408); experiment: Inhibition of human recombinant PDE2 expressed in baculovirus-infected insect Sf9 cells at 10 uM by modified two-step method
[14] = biological target: Dual specificity calcium/calmodulin-dependent 3',5'-cyclic nucleotide phosphodiesterase 1A (Homo sapiens, UniProt P54750); experiment: Inhibition of human recombinant PDE1A3 expressed in baculovirus-infected insect Sf9 cells by modified two-step method; summary of the method: as §1
Dual specificity calcium/calmodulin-dependent 3',5'-cyclic nucleotide phosphodiesterase 1A, sequence (P54750 whole entry): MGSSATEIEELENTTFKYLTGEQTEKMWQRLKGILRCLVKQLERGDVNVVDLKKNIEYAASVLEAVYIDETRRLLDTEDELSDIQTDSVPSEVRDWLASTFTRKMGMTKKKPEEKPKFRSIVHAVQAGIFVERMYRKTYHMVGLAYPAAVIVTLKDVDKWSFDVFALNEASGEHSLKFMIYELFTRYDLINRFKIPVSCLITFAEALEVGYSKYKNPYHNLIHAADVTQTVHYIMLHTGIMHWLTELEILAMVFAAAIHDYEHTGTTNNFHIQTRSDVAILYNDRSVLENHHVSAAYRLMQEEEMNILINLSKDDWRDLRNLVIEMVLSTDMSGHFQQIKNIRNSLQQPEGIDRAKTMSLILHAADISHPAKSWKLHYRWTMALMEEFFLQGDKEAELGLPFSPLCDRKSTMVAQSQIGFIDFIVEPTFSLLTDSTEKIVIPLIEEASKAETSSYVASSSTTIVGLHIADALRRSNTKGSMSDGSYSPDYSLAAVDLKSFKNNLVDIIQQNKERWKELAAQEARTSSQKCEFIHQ

[15] = biological target: Phosphodiesterase 8 (Homo sapiens) (UniProt O95263+O60658); experiment: Inhibition of human recombinant PDE8 expressed in baculovirus-infected insect Sf9 cells at 10 uM by modified two-step method
Phosphodiesterase 8 (Homo sapiens), sequence (O60658 whole entry, looked up): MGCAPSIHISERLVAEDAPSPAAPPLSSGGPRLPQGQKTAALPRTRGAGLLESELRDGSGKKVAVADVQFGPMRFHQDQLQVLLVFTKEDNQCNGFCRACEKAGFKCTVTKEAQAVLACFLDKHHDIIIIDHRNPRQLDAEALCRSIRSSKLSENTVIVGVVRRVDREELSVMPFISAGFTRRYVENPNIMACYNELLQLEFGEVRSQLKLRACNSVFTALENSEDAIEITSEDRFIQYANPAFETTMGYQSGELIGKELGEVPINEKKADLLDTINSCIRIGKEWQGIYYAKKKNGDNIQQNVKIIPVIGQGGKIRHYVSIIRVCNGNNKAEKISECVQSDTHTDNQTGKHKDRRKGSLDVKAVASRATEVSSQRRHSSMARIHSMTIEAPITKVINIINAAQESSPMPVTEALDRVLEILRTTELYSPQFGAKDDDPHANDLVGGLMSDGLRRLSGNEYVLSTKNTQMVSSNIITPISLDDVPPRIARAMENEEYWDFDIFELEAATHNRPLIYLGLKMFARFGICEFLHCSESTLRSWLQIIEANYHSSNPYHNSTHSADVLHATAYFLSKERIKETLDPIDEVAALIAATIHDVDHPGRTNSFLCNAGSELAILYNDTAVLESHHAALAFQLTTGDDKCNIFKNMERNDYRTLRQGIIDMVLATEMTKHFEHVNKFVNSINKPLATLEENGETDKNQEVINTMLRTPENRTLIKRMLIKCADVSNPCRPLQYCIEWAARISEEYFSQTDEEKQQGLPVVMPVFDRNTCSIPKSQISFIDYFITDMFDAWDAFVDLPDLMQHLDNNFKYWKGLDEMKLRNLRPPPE
Phosphodiesterase 8 (Homo sapiens), sequence (O95263 whole entry, looked up): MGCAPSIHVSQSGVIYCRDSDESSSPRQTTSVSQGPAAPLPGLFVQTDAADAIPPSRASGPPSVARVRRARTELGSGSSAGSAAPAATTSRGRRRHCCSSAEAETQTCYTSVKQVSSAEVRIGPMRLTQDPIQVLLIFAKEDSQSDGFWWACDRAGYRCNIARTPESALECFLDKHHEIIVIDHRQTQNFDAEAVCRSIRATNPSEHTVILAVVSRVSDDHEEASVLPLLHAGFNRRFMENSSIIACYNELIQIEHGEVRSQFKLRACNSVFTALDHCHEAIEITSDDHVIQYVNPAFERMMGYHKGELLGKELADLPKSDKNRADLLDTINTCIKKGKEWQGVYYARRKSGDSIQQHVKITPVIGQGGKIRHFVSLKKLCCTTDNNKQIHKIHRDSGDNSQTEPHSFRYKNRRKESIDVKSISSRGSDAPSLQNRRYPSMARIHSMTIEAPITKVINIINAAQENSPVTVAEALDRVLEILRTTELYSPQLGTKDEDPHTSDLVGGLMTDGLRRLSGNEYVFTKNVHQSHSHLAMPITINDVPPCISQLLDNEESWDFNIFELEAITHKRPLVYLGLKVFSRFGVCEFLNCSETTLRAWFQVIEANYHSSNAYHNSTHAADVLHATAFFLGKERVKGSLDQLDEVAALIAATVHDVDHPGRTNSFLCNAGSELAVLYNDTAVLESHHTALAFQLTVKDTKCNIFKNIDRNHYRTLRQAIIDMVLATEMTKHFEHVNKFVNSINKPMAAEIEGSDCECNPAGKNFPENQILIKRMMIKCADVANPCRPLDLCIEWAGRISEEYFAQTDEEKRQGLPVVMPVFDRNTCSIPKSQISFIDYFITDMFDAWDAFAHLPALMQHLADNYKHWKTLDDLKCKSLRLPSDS

[16] = biological target: High affinity cGMP-specific 3',5'-cyclic phosphodiesterase 9A (Homo sapiens) (UniProt O76083); experiment: Inhibition of human recombinant PDE9 expressed in baculovirus-infected insect Sf9 cells at 10 uM by modified two-step method
High affinity cGMP-specific 3',5'-cyclic phosphodiesterase 9A (Homo sapiens), sequence (O76083 whole entry): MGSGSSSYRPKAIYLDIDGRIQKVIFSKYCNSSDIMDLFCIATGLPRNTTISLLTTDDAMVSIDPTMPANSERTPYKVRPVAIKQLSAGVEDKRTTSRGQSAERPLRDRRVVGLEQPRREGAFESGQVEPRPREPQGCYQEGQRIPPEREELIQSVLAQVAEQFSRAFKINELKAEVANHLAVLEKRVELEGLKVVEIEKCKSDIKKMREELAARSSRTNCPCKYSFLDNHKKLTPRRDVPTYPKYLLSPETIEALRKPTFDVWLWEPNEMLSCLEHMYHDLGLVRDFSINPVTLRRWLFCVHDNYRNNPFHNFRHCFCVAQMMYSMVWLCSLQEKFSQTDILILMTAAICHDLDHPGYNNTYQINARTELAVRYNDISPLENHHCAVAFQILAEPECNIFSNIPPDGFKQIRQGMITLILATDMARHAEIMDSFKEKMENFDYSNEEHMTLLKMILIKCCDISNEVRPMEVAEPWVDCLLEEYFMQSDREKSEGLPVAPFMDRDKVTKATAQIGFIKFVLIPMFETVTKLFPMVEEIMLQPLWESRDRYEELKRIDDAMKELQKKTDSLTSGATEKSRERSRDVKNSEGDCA

[17] = biological target: Phosphodiesterase 6 (Homo sapiens) (UniProt Q13956+P18545+P35913+O43924+P16499+P51160); experiment: Inhibition of human recombinant PDE6 expressed in baculovirus-infected insect Sf9 cells at 10 uM by modified two-step method
[18] = biological target: Dual 3',5'-cyclic-AMP and -GMP phosphodiesterase 11A (Homo sapiens) (UniProt Q9HCR9); experiment: Inhibition of human recombinant PDE11 expressed in baculovirus-infected insect Sf9 cells at 10 uM by modified two-step method
Dual 3',5'-cyclic-AMP and -GMP phosphodiesterase 11A (Homo sapiens), sequence (Q9HCR9 whole entry, looked up): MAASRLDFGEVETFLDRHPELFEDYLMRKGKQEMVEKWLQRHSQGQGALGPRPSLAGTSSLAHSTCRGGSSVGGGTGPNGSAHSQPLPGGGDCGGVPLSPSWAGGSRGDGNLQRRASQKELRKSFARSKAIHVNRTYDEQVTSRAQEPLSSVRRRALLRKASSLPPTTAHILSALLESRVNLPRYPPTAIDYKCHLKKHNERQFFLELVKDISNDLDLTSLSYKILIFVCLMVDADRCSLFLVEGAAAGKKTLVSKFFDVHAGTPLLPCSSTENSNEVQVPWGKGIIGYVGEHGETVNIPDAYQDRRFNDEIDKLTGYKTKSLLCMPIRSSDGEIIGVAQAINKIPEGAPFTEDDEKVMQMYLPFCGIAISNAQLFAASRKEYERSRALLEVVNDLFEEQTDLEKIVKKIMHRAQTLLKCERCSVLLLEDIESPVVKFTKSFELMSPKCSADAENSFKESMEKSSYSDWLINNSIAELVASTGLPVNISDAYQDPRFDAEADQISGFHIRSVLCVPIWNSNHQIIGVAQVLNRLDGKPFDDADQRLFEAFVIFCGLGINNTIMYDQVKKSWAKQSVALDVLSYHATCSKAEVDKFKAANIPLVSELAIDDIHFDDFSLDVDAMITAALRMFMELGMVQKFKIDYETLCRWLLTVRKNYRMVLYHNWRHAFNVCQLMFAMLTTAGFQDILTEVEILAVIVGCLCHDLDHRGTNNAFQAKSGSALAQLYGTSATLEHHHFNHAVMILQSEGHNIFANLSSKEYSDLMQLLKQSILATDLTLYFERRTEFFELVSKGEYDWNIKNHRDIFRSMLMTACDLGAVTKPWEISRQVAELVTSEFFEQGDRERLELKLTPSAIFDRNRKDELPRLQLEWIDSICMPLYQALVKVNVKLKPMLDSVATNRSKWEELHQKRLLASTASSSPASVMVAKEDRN

[19] = biological target: High affinity 3',5'-cyclic-AMP phosphodiesterase 7A (Homo sapiens, UniProt Q13946); experiment: Inhibition of human recombinant PDE7A1 expressed in baculovirus-infected insect Sf9 cells by modified two-step method
High affinity 3',5'-cyclic-AMP phosphodiesterase 7A, sequence (Q13946 whole entry): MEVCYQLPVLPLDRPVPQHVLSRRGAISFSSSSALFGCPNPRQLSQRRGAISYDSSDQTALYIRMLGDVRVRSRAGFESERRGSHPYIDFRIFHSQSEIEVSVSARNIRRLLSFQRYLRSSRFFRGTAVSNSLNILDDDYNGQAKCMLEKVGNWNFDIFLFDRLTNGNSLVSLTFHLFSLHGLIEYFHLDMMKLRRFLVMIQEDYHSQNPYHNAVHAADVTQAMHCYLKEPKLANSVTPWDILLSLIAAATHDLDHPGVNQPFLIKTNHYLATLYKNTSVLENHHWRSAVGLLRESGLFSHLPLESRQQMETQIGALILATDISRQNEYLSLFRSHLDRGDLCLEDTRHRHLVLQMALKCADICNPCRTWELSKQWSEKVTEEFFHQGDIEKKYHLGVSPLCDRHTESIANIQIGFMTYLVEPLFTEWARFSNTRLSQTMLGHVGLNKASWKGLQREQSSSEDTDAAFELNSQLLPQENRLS
Summary of the method: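 PDE7A1 was a human recombinant enzyme from a baculoviral expression system, tested in a modified two-step assay. Its substrate concentration was reduced compared with the other panel isozymes. IC50 values were calculated from the means of three experiments.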

Mus musculus [20] = experiment: Antiinflammatory activity in mouse ear edema model assessed as inhibition of PMA-induced ear edema at 3 mg/ear administered 2 times 30 mins before and 15 mins after PMA challenge measured after 6 hrs of PMA application relative to control; format: functional

N#Cc1ccc(Oc2ccc3c(c2)B(O)OC3)cc1
inhibition (PBMC [1]): inactive | inhibition (PBMC [2]): inactive | IC50 (PBMC [3]): > 10 µM | Activity (L929): Non-toxic | IC50 (PBMC [4]): > 10 µM | IC50 (PBMC [5]): > 10 µM | IC50 (Phosphodiesterase 4 [6]): > 30 µM | IC50 (PBMC [7]): > 10 µM | IC50 (PBMC [8]): > 10 µM

N#Cc1ccc(Oc2ccc3c(c2)COB3O)cc1 [CRISABOROLE]
inhibition (PBMC [1]): inactive | inhibition [9]: inactive | inhibition [10]: inactive | IC50 (Phosphodiesterase 4 [11]): 0.11 µM | inhibition (PBMC [2]): inactive | inhibition (INH) (Mus musculus [12]): 78% | IC50 (Phosphodiesterase 3): 6.4 µM | inhibition [13]: inactive | IC50 [14]: 6.1 µM | IC50 (PBMC [3]): 0.54 µM | Activity (L929): Non-toxic | IC50 (PBMC [4]): 0.83 µM | IC50 (PBMC [5]): 2.4 µM | inhibition [15]: inactive | IC50 (Phosphodiesterase 4 [6]): 0.49 µM | IC50 (PBMC [7]): 5.3 µM | inhibition [16]: inactive | inhibition [17]: inactive | IC50 (PBMC [8]): 0.61 µM | inhibition [18]: inactive

CCN(CC)C(=O)c1ccc(Oc2ccc3c(c2)COB3O)cc1
IC50 (Phosphodiesterase 4 [6]): 1.5 µM

CCN(CC)S(=O)(=O)c1ccc(Oc2ccc3c(c2)COB3O)cc1
IC50 (Phosphodiesterase 4 [6]): 3.4 µM

COCc1nc2c([nH]1)c(=O)n(C)c(=O)n2CC(C)C
IC50 [14]: 10 µM

O=C1CCc2cc(OCCCCc3nnnn3C3CCCCC3)ccc2N1 [CILOSTAZOL]
IC50 (Phosphodiesterase 3): 0.84 µM

Cc1ccc([N+](=O)[O-])cc1S(=O)(=O)N(C)C
IC50 [19]: 2.2 µM

N#Cc1cccc(Oc2ccc3c(c2)COB3O)c1
IC50 (Phosphodiesterase 4 [6]): 4.4 µM

N#Cc1ccc(Oc2cccc3c2COB3O)cc1
IC50 (Phosphodiesterase 4 [6]): 6 µM

COc1ccc(Oc2ccc3c(c2)COB3O)cc1
IC50 (Phosphodiesterase 4 [6]): 2.7 µM

O=C(c1ccc(Oc2ccc3c(c2)COB3O)cc1)N1CCOCC1
IC50 (Phosphodiesterase 4 [6]): 0.57 µM

CN1CCN(S(=O)(=O)c2ccc(Oc3ccc4c(c3)COB4O)cc2)CC1
IC50 (Phosphodiesterase 4 [6]): > 30 µM

OB1OCc2cc(Oc3ccc(C(F)(F)F)cc3)ccc21
IC50 (Phosphodiesterase 4 [6]): 0.45 µM

Cc1ccc(Oc2ccc3c(c2)COB3O)cc1
IC50 (Phosphodiesterase 4 [6]): 2 µM

OB1OCc2cc(Oc3ccc(Cl)cc3)ccc21
IC50 (Phosphodiesterase 4 [6]): 1.3 µM

COc1ccc(C2CNC(=O)C2)cc1OC1CCCC1 (stereo not drawn) [ROLIPRAM]
inhibition (INH) (Mus musculus [12]): 6% | IC50 (PBMC [3]): 0.16 µM | IC50 (PBMC [4]): 0.23 µM | IC50 (PBMC [5]): 0.5 µM | inhibition (INH) (Mus musculus [20]): 53% | IC50 (PBMC [7]): 0.88 µM | IC50 (PBMC [8]): 0.23 µM

C[C@@H]1C[C@H]2[C@@H]3CCC4=CC(=O)C=C[C@]4(C)[C@@]3(F)[C@@H](O)C[C@]2(C)[C@@]1(O)C(=O)CO [DEXAMETHASONE]
inhibition (INH) (Mus musculus [12]): 72%

N#Cc1ccc(Oc2cccc3c2B(O)OC3)cc1
IC50 (Phosphodiesterase 4 [6]): > 30 µM

OB1OCc2cc(Oc3ccc(F)cc3)ccc21
IC50 (Phosphodiesterase 4 [6]): 7.7 µM

N#Cc1ccccc1Oc1ccc2c(c1)COB2O
IC50 (Phosphodiesterase 4 [6]): 3.7 µM

OB1OCc2cc(Oc3ccccc3)ccc21
IC50 (Phosphodiesterase 4 [6]): 6.8 µM

O=C(O)c1ccc(Oc2ccc3c(c2)COB3O)cc1
inhibition (PBMC [1]): inactive | inhibition (PBMC [2]): inactive | IC50 (PBMC [3]): > 10 µM | Activity (L929): Non-toxic | IC50 (PBMC [4]): > 10 µM | IC50 (PBMC [5]): > 10 µM | IC50 (Phosphodiesterase 4 [6]): 6.4 µM | IC50 (PBMC [7]): > 10 µM | IC50 (PBMC [8]): > 10 µM
